What was measured:
[1] = Inhibition of Hepatitis C virus core protein dimerization by core dimerization assay; set-up: species or system Hepacivirus hominis
Hepatitis C virus [2] = assay: Antiviral activity against Hepatitis C virus JFH-1 J6 infected in human HuH7.5 cells assessed as inhibition of virus propagation measured after 72 hrs; type: functional, organism-based, Hepacivirus hominis; conditions: subtype 2a JFH1 J6, Huh-7, 72 h
Outline: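 Huh-7.5 hepatoma cells infected with HCV genotype 2a J6/JFH-1 were treated with inhibitor at 0.001–100 µM. […] An NS3/NS4A protease inhibitor served as positive control. Values are means of three experiments.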

Hepatitis C virus [3] = assay: Antiviral activity against Hepatitis C virus JFH-1 J6 infected in human HuH7.5 cells assessed as inhibition of virus propagation measured after 72 hrs of transfer to fresh media; type: functional, organism-based, Hepacivirus hominis; conditions: subtype 2a JFH1 J6, Huh-7, 72 h
Outline: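 Huh-7.5 hepatoma cells, HCV 2a J6/JFH-1. Virus secreted during the initial 72 hr inhibitor-treated culture (0.001–100 µM) was used to infect fresh cells, which were cultured a second 72 hr (T2). HCV propagation was then assessed, with an NS3/NS4A protease inhibitor as positive control. Values are means of three experiments.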

[4] = Cytotoxicity against human Huh7.5 cells; type: cell-based; conditions: huh-7
Outline: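 Huh-7.5 hepatoma cells; read-out is the 50% cytotoxic concentration (CC50), reported as the mean of three experiments.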

## COC(=O)C1=C(C(=O)OC)[C@@H]2N(CCOCCN3c4ccccc4[C@]45CCC(=O)N(Cc6ccccc6)C4=NC(C(=O)OC)=C(C(=O)OC)[C@H]35)c3ccccc3[C@@]23CCC(=O)N(Cc2ccccc2)C3=N1
[1]
  IC50: 98 nM
Hepatitis C virus [2]
  EC50: 480 nM
Hepatitis C virus [3]
  EC50: 2500 nM
[4]
  CC50: > 100000 nM

## COC(=O)C1=C(C(=O)OC)[C@@H]2N(CCCN3c4ccccc4[C@]45CCC(=O)N(Cc6ccccc6)C4=NC(C(=O)OC)=C(C(=O)OC)[C@H]35)c3ccccc3[C@@]23CCC(=O)N(Cc2ccccc2)C3=N1
[1]
  IC50: 2900 nM
Hepatitis C virus [2]
  EC50: 88 nM
Hepatitis C virus [3]
  EC50: 735 nM
[4]
  CC50: > 36000 nM

## COC(=O)C1=C(C(=O)OC)[C@@H]2N(CCCCCN3c4ccccc4[C@]45CCC(=O)N(Cc6ccccc6)C4=NC(C(=O)OC)=C(C(=O)OC)[C@H]35)c3ccccc3[C@@]23CCC(=O)N(Cc2ccccc2)C3=N1 (mixture of isomers)
[1]
  IC50: 720 nM
Hepatitis C virus [2]
  EC50: 90 nM
Hepatitis C virus [3]
  EC50: 29900 nM
[4]
  CC50: > 36000 nM

## COC(=O)C1=C(C(=O)OC)[C@@H]2N(CCCCCn3cc(-c4ccc(OC)cc4C)nn3)c3ccccc3[C@@]23CCC(=O)N(Cc2ccccc2)C3=N1 (racemic)
[1]
  IC50: 92 nM
Hepatitis C virus [2]
  EC50: 1400 nM
Hepatitis C virus [3]
  EC50: 1100 nM
[4]
  CC50: > 100000 nM

## COC(=O)C1=C(C(=O)OC)[C@@H]2N(CCCCCn3cc(CNC(C)=O)nn3)c3ccccc3[C@@]23CCC(=O)N(Cc2ccccc2)C3=N1 (racemic)
[1]
  IC50: 341 nM
Hepatitis C virus [2]
  EC50: 26200 nM
Hepatitis C virus [3]
  EC50: 56200 nM
[4]
  CC50: 150000 nM

## COc1ccc2c(O[C@@H]3C[C@H]4C(=O)N[C@]5(C(=O)O)C[C@H]5/C=C\CCCCC[C@H](NC(=O)OC5CCCC5)C(=O)N4C3)cc(-c3csc(NC(C)C)n3)nc2c1 [CILUPREVIR]
Hepatitis C virus [2]
  EC50: 72 nM
Hepatitis C virus [3]
  EC50: 71 nM

Source: ChEMBL document CHEMBL1759845, “Potent inhibitors of hepatitis C core dimerization as new leads for anti-hepatitis C agents” (Bioorg Med Chem Lett, 2011)
